Data set [1] can be described thus: Aqueous solubility of the compound in PBS assessed as precipitate formation at pH 7 after 1 hr. The settings on record: buffer, pH 7, 1 h.
A short description of data set [2]: Aqueous solubility of the compound in PBS at 1 to 10 mg/ml assessed as precipitate formation at pH 7 at 4 degC after 7 days. It counts as physicochemical. As to conditions: buffer, pH 7, 168 h.
Data set [3] has as its system Rattus norvegicus. Nature of the data set: Hyperglycemic activity in lean Wistar rat assessed as elevation of plasma glucose levels at 10 nmol/kg, ip after 120 mins in absence of insulin by glucometer. It counts as functional, organism-based.
Data set [4] has as its system Rattus norvegicus. Nature of the data set: Antihypoglycemic activity in lean Wistar rat assessed as prevention of insulin-induced glucose reduction at 15 nmol/kg, ip after 30 mins by glucometer. Format: functional, organism-based. In a few lines:
(§1)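 Lean rats received a fixed insulin dose chosen to induce hypoglycemia, together with peptide or vehicle. Blood glucose was followed for 60 min after administration. Groups were compared by one-way ANOVA with Dunnett's test against the insulin group, with P < 0.05 taken as significant.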

The test system of data set [5] is Sus scrofa. Nature of the data set: Antihypoglycemic activity in diabetic Yucatan pig assessed as prevention of insulin detemir-induced blood glucose reduction at 10 nmol/kg, sc administered 240 mins post insulin detemir challenge measured during compound dosing by glucometer.
For data set [6], the target named is Glucagon receptor (Homo sapiens) (UniProt P47871). The experiment in a line: Activation of glucagon receptor (unknown origin) transfected in HEK293 cells co-transfected with luciferase reporter gene linked CRE element assessed as compound EC50 preincubated in PBS buffer for 4 weeks at elevated temperature and pH 7 followed by protein addition measured after 5 hrs in presence of luclite substrate by liquid scintillation counting relative to control. Format: functional, cell-based. In a few lines: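 Analog incubated at 2.0 mg/mL in 50 mM sodium phosphate, 150 mM NaCl at pH 7 (also pH 5, 6), 37 °C, stirred at 200 rpm for 1 and 4 weeks. T=0 reference kept at -45 °C. […] Cells exposed to serial dilutions for 5 h at 37 °C, then LucLite luminescence read. Reported as percent change in EC50.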
Sequence of Glucagon receptor (Homo sapiens) (P47871 whole entry): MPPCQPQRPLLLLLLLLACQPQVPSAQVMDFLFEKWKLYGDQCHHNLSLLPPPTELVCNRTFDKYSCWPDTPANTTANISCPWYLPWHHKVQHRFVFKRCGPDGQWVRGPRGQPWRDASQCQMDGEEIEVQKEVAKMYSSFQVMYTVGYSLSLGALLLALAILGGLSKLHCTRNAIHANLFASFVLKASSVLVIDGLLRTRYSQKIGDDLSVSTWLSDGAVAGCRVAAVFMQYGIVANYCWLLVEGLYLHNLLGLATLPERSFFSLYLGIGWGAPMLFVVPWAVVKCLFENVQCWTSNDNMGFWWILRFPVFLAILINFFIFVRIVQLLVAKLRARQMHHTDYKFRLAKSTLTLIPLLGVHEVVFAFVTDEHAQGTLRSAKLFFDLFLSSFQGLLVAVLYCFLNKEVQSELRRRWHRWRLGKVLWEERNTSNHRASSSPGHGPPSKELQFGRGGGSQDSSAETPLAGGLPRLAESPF
In general terms: A reporter such as luciferase makes a cellular process visible.

Data set [7] relates to Rattus norvegicus. Nature of the data set: Antihypoglycemic activity in lean Wistar rat assessed as prevention of insulin-induced glucose reduction at 15 nmol/kg, ip after 60 mins by glucometer. It counts as functional, organism-based. A digest of the protocol:
as §1

Activity calls are given as the source filed them. No cut-off for these calls is given here. Non-standard residues stand in square brackets, D forms with d. Residues, ends and D or L forms follow the SMILES beside them. 3Pal = N[C@@H](Cc1cccnc1)C(=O)O; Aib = CC(C)(N)C(=O)O

For orientation: solubility means the dissolved amount per volume that the medium holds.

Take `CSCC[C@H](NC(=O)[C@H](CC(C)C)NC(=O)[C@H](Cc1c[nH]c2ccccc12)NC(=O)[C@H](CCC(N)=O)NC(=O)[C@@H](NC(=O)[C@H](Cc1ccccc1)NC(=O)[C@H](CC(=O)O)NC(=O)[C@H](CCC(N)=O)NC(=O)[C@H](C)NC(=O)[C@H](CCCNC(=N)N)NC(=O)[C@H](CCCNC(=N)N)NC(=O)C(C)(C)NC(=O)[C@H](CC(=O)O)NC(=O)[C@H](CC(C)C)NC(=O)[C@H](Cc1ccc(O)cc1)NC(=O)[C@H](CCCCN)NC(=O)[C@H](CO)NC(=O)[C@H](Cc1ccc(O)cc1)NC(=O)[C@H](CC(=O)O)NC(=O)[C@H](CO)NC(=O)[C@@H](NC(=O)[C@H](Cc1cccnc1)NC(=O)[C@@H](NC(=O)CNC(=O)[C@H](CCC(N)=O)NC(=O)[C@H](CO)NC(=O)[C@@H](N)Cc1cnc[nH]1)[C@@H](C)O)[C@@H](C)O)C(C)C)C(=O)N[C@@H](CC(N)=O)C(=O)N[C@H](C(=O)O)[C@@H](C)O`: in data set [1], the solubility was above 1 mg/mL.
Turning to `CSCC[C@H](NC(=O)[C@H](CC(C)C)NC(=O)[C@H](Cc1c[nH]c2ccccc12)NC(=O)[C@H](CCC(N)=O)NC(=O)[C@@H](NC(=O)[C@H](Cc1ccccc1)NC(=O)[C@H](CC(=O)O)NC(=O)[C@H](CCC(N)=O)NC(=O)[C@H](C)NC(=O)[C@H](CCCNC(=N)N)NC(=O)[C@H](CCCNC(=N)N)NC(=O)C(C)(C)NC(=O)[C@H](CC(=O)O)NC(=O)[C@H](CC(C)C)NC(=O)[C@H](Cc1ccncc1)NC(=O)[C@H](CCCCN)NC(=O)[C@H](CO)NC(=O)[C@H](Cc1ccncc1)NC(=O)[C@H](CC(=O)O)NC(=O)[C@H](CO)NC(=O)[C@@H](NC(=O)[C@H](Cc1ccncc1)NC(=O)[C@@H](NC(=O)CNC(=O)[C@H](CCC(N)=O)NC(=O)[C@H](CO)NC(=O)[C@@H](N)Cc1cnc[nH]1)[C@@H](C)O)[C@@H](C)O)C(C)C)C(=O)N[C@@H](CC(N)=O)C(=O)N[C@H](C(=O)O)[C@@H](C)O`, the solubility result is “Soluble” in data set [2] and above 15 mg/mL in data set [1].
For `CSCC[C@H](NC(=O)[C@H](CC(C)C)NC(=O)[C@H](Cc1c[nH]c2ccccc12)NC(=O)[C@H](CCC(N)=O)NC(=O)[C@@H](NC(=O)[C@H](Cc1ccccc1)NC(=O)[C@H](CC(=O)O)NC(=O)[C@H](CCC(N)=O)NC(=O)[C@H](C)NC(=O)[C@H](CCCNC(=N)N)NC(=O)[C@H](CCCNC(=N)N)NC(=O)C(C)(C)NC(=O)[C@H](CC(=O)O)NC(=O)[C@H](CC(C)C)NC(=O)[C@H](Cc1cccnc1)NC(=O)[C@H](CCCCN)NC(=O)[C@H](CO)NC(=O)[C@H](Cc1cccnc1)NC(=O)[C@H](CC(=O)O)NC(=O)[C@H](CO)NC(=O)[C@@H](NC(=O)[C@H](Cc1cccnc1)NC(=O)[C@@H](NC(=O)CNC(=O)[C@H](CCC(N)=O)NC(=O)[C@H](CO)NC(=O)[C@@H](N)Cc1cnc[nH]1)[C@@H](C)O)[C@@H](C)O)C(C)C)C(=O)N[C@@H](CC(N)=O)C(=O)N[C@H](C(=O)O)[C@@H](C)O`, the result in data set [3], in data set [5] and in data set [7] was Active. The result in data set [4] was inactive. In data set [6], the Activity is 82%. Moreover, the values for the solubility result in data set [2] and in data set [1] were “Soluble” and above 15 mg/mL, respectively.
As for `CSCC[C@H](NC(=O)[C@H](CC(C)C)NC(=O)[C@H](Cc1c[nH]c2ccccc12)NC(=O)[C@H](CCC(N)=O)NC(=O)[C@@H](NC(=O)[C@H](Cc1ccccc1)NC(=O)[C@H](CC(=O)O)NC(=O)[C@H](CCC(N)=O)NC(=O)[C@H](C)NC(=O)[C@H](CCCNC(=N)N)NC(=O)[C@H](CCCNC(=N)N)NC(=O)C(C)(C)NC(=O)[C@H](CC(=O)O)NC(=O)[C@H](CC(C)C)NC(=O)[C@H](Cc1cccnc1)NC(=O)[C@H](CCCCN)NC(=O)[C@H](CO)NC(=O)[C@H](Cc1ccc(O)cc1)NC(=O)[C@H](CC(=O)O)NC(=O)[C@H](CO)NC(=O)[C@@H](NC(=O)[C@H](Cc1ccccc1)NC(=O)[C@@H](NC(=O)CNC(=O)[C@H](CCC(N)=O)NC(=O)[C@H](CO)NC(=O)[C@@H](N)Cc1cnc[nH]1)[C@@H](C)O)[C@@H](C)O)C(C)C)C(=O)N[C@@H](CC(N)=O)C(=O)N[C@H](C(=O)O)[C@@H](C)O`, the solubility in data set [1] is above 1 mg/mL.
Turning to `CSCC[C@H](NC(=O)[C@H](CC(C)C)NC(=O)[C@H](Cc1c[nH]c2ccccc12)NC(=O)[C@H](CCC(N)=O)NC(=O)[C@@H](NC(=O)[C@H](Cc1cccnc1)NC(=O)[C@H](CC(=O)O)NC(=O)[C@H](CCC(N)=O)NC(=O)[C@H](C)NC(=O)[C@H](CCCNC(=N)N)NC(=O)[C@H](CCCNC(=N)N)NC(=O)C(C)(C)NC(=O)[C@H](CC(=O)O)NC(=O)[C@H](CC(C)C)NC(=O)[C@H](Cc1cccnc1)NC(=O)[C@H](CCCCN)NC(=O)[C@H](CO)NC(=O)[C@H](Cc1cccnc1)NC(=O)[C@H](CC(=O)O)NC(=O)[C@H](CO)NC(=O)[C@@H](NC(=O)[C@H](Cc1cccnc1)NC(=O)[C@@H](NC(=O)CNC(=O)[C@H](CCC(N)=O)NC(=O)[C@H](CO)NC(=O)[C@@H](N)Cc1cnc[nH]1)[C@@H](C)O)[C@@H](C)O)C(C)C)C(=O)N[C@@H](CC(N)=O)C(=O)N[C@H](C(=O)O)[C@@H](C)O` (H-HSQGT[3Pal]TSD[3Pal]SK[3Pal]LD[Aib]RRAQD[3Pal]VQWLMNT-OH), the solubility result in data set [2] was “Soluble”; in data set [1], above 15 mg/mL.
Consider `CSCC[C@H](NC(=O)[C@H](CC(C)C)NC(=O)[C@H](Cc1c[nH]c2ccccc12)NC(=O)[C@H](CCC(N)=O)NC(=O)[C@@H](NC(=O)[C@H](Cc1ccccc1)NC(=O)[C@H](CC(=O)O)NC(=O)[C@H](CCC(N)=O)NC(=O)[C@H](C)NC(=O)[C@H](CCCNC(=N)N)NC(=O)[C@H](CCCNC(=N)N)NC(=O)C(C)(C)NC(=O)[C@H](CC(=O)O)NC(=O)[C@H](CC(C)C)NC(=O)[C@H](Cc1cccnc1)NC(=O)[C@H](CCCCN)NC(=O)[C@H](CO)NC(=O)[C@H](Cc1cccnc1)NC(=O)[C@H](CC(=O)O)NC(=O)[C@H](CO)NC(=O)[C@@H](NC(=O)[C@H](Cc1ccccc1)NC(=O)[C@@H](NC(=O)CNC(=O)[C@H](CCC(N)=O)NC(=O)[C@H](CO)NC(=O)[C@@H](N)Cc1cnc[nH]1)[C@@H](C)O)[C@@H](C)O)C(C)C)C(=O)N[C@@H](CC(N)=O)C(=O)N[C@H](C(=O)O)[C@@H](C)O`, for which the solubility in data set [1] was above 15 mg/mL.
With GLUCAGON, the outcome in data set [3] and in data set [7] was Active. Besides, the outcome in data set [4] was inactive.
With `CSCC[C@H](NC(=O)[C@H](CC(C)C)NC(=O)[C@H](Cc1c[nH]c2ccccc12)NC(=O)[C@H](CCC(N)=O)NC(=O)[C@@H](NC(=O)[C@H](Cc1ccccc1)NC(=O)[C@H](CC(=O)O)NC(=O)[C@H](CCC(N)=O)NC(=O)[C@H](C)NC(=O)[C@H](CCCNC(=N)N)NC(=O)[C@H](CCCNC(=N)N)NC(=O)C(C)(C)NC(=O)[C@H](CC(=O)O)NC(=O)[C@H](CC(C)C)NC(=O)[C@H](Cc1ccc(O)cc1)NC(=O)[C@H](CCCCN)NC(=O)[C@H](CO)NC(=O)[C@H](Cc1cccnc1)NC(=O)[C@H](CC(=O)O)NC(=O)[C@H](CO)NC(=O)[C@@H](NC(=O)[C@H](Cc1ccccc1)NC(=O)[C@@H](NC(=O)CNC(=O)[C@H](CCC(N)=O)NC(=O)[C@H](CO)NC(=O)[C@@H](N)Cc1cnc[nH]1)[C@@H](C)O)[C@@H](C)O)C(C)C)C(=O)N[C@@H](CC(N)=O)C(=O)N[C@H](C(=O)O)[C@@H](C)O`, in data set [1], the solubility was above 1 mg/mL.
With `CSCC[C@H](NC(=O)[C@H](CC(C)C)NC(=O)[C@H](Cc1c[nH]c2ccccc12)NC(=O)[C@H](CCC(N)=O)NC(=O)[C@@H](NC(=O)[C@H](Cc1ccccc1)NC(=O)[C@H](CC(=O)O)NC(=O)[C@H](CCC(N)=O)NC(=O)[C@H](C)NC(=O)[C@H](CCCNC(=N)N)NC(=O)[C@H](CCCNC(=N)N)NC(=O)C(C)(C)NC(=O)[C@H](CC(=O)O)NC(=O)[C@H](CC(C)C)NC(=O)[C@H](Cc1ccncc1)NC(=O)[C@H](CCCCN)NC(=O)[C@H](CO)NC(=O)[C@H](Cc1ccc(O)cc1)NC(=O)[C@H](CC(=O)O)NC(=O)[C@H](CO)NC(=O)[C@@H](NC(=O)[C@H](Cc1ccccc1)NC(=O)[C@@H](NC(=O)CNC(=O)[C@H](CCC(N)=O)NC(=O)[C@H](CO)NC(=O)[C@@H](N)Cc1cnc[nH]1)[C@@H](C)O)[C@@H](C)O)C(C)C)C(=O)N[C@@H](CC(N)=O)C(=O)N[C@H](C(=O)O)[C@@H](C)O`, in data set [1], the solubility was above 1 mg/mL.
On to `CSCC[C@H](NC(=O)[C@H](CC(C)C)NC(=O)[C@H](Cc1c[nH]c2ccccc12)NC(=O)[C@H](CCC(N)=O)NC(=O)[C@@H](NC(=O)[C@H](Cc1ccccc1)NC(=O)[C@H](CC(=O)O)NC(=O)[C@H](CCC(N)=O)NC(=O)[C@H](C)NC(=O)[C@H](CCCNC(=N)N)NC(=O)[C@H](CCCNC(=N)N)NC(=O)C(C)(C)NC(=O)[C@H](CC(=O)O)NC(=O)[C@H](CC(C)C)NC(=O)[C@H](Cc1ccncc1)NC(=O)[C@H](CCCCN)NC(=O)[C@H](CO)NC(=O)[C@H](Cc1ccncc1)NC(=O)[C@H](CC(=O)O)NC(=O)[C@H](CO)NC(=O)[C@@H](NC(=O)[C@H](Cc1ccccc1)NC(=O)[C@@H](NC(=O)CNC(=O)[C@H](CCC(N)=O)NC(=O)[C@H](CO)NC(=O)[C@@H](N)Cc1cnc[nH]1)[C@@H](C)O)[C@@H](C)O)C(C)C)C(=O)N[C@@H](CC(N)=O)C(=O)N[C@H](C(=O)O)[C@@H](C)O`, for which the solubility entry in data set [2] is “Soluble”; in data set [1] it was above 15 mg/mL.

Values taken from ChEMBL document CHEMBL4431340, “Pyridyl-alanine as a Hydrophilic, Aromatic Element in Peptide Structural Optimization” (J Med Chem, 2016).
